The test system of experiment [1] is Rattus norvegicus. Nature of the experiment: Activity for diarrheagenic effect in rats by intragastric administration and the value ranges between 106-698. The experiment is classed as functional. The settings on record: po. The method in brief: (§1)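 Adult male Charles River rats (210–230 g), individually housed, fasted 24 h with water ad libitum. Logarithmically graded prostaglandin doses given orally (intragastric), N = 6-12 per group. Diarrhea scored all-or-none over 8 h after dosing. Prostaglandin stock 1 mg/mL in absolute ethanol, diluted in phosphate buffer pH 7.4 to at most 20% ethanol.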

In experiment [2] the test system is Canis familiaris. Description: Activity for gastric antisecretory activity in dogs by intrapouch administration and the value ranges between 0.083-0.094. In kind it is functional. Particulars: Canis lupus familiaris, Stomach. Summed up: (§2)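 Adult female beagles (6-11 kg) with innervated Pavlov pouches, fasted 24 h with water available. Prostaglandin in isosmotic phosphate buffer pH 7.4 (≤20% ethanol) or vehicle given into the pouch via Thomas cannula after a 30-min basal collection. Canned food fed 30 min later. Juice collected at 30-min intervals for 4 h; acid output = volume × acidity.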

The test system of experiment [3] is Rattus norvegicus. Description: Activity for diarrheagenic effect in rats by intragastric administration. Particulars: po. The experiment is classed as functional. The method in brief: as §1
Experiment [4] has as its system Canis familiaris. Nature of the experiment: Activity for gastric antisecretory activity in dogs by intrapouch administration and the value ranges between 63.2-76.9. Particulars: Canis lupus familiaris, Stomach. In kind it is functional. The method in brief: as §2
In experiment [5] the test system is Rattus norvegicus. Nature of the experiment: Activity for diarrheagenic effect in rats by intragastric administration and the value ranges between 947-1848. Particulars: po. The experiment is classed as functional. Summed up:
as §1

The test system of experiment [6] is Canis familiaris. Description: Activity for gastric antisecretory activity in dogs by intrapouch administration and the value ranges between 0.06-0.12. In kind it is functional. The settings on record: Canis lupus familiaris, Stomach. The method in brief:
as §2

Experiment [7] relates to Canis familiaris. Description: Activity for gastric antisecretory activity in dogs by intrapouch administration. In kind it is functional. Particulars: Canis lupus familiaris, Stomach. Summed up: as §2
Experiment [8] concerns Canis familiaris. Description: Activity for gastric antisecretory activity in dogs by intrapouch administration and the value ranges between 0.069-0.096. In kind it is functional. The settings on record: Canis lupus familiaris, Stomach. The method in brief:
as §2

Experiment [9] relates to Rattus norvegicus. Nature of the experiment: Activity for diarrheagenic effect in rats by intragastric administration and the value ranges between 141-1134. The experiment is classed as functional. Particulars: po. Summed up: as §1
In experiment [10] the test system is Canis familiaris. Nature of the experiment: No inhibitory activity (3 ug/kg) for gastric antisecretory activity in dogs by intrapouch administration. In kind it is functional, Canis lupus familiaris, Stomach. Summed up: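 Food-stimulated Pavlov-pouch beagles were dosed intrapouch, highest dose tested 3.0 µg/kg, in phosphate buffer pH 7.4 with at most 20% ethanol. Gastric juice was collected at 30-min intervals for 4 h after feeding. Percent reduction of total acid output (volume × acidity) from control was calculated.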

For experiment [11], the system named is Canis familiaris. Nature of the experiment: Activity for gastric antisecretory activity in dogs by intrapouch administration and the value ranges between 0.017-0.032. The experiment is classed as functional. Particulars: Canis lupus familiaris, Stomach. The method in brief:
as §2

Experiment [12] relates to Rattus norvegicus. Nature of the experiment: Activity for diarrheagenic effect in rats by intragastric administration and the value ranges between 37-77. The experiment is classed as functional. Particulars: po. Summed up:
as §1

Consider seven molecules from ChEMBL document CHEMBL1124453, “18-cycloalkyl analogues of enisoprost” (1989).

Each structure is given as a SMILES string.

By ED50 is commonly meant the dose at which the effect has come halfway, by size or by number of responders. Read a low ED50 as an effect at a small dose. A word on the Inhibition: it is the relative decrease from the control value, in per cent. A lower Inhibition goes with a weak effect.

In the case of `COC(=O)CC/C=C\CC[C@H]1C(=O)C[C@@H](O)[C@@H]1/C=C/CC(C)(O)CCC1CC1` (stereo partly drawn), the 50% effective dose (ED50) stood at 273 µg/kg with Rattus norvegicus [1] and 0.09 µg/kg with Canis familiaris [2].
For the molecule `COC(=O)CC/C=C\CC[C@H]1C(=O)C[C@@H](O)[C@@H]1/C=C/CC(C)(O)CCC1CCCCC1` (stereo partly drawn), the ED50 with Rattus norvegicus [3] was above 3160 µg/kg; in the experiment with Canis familiaris [4] it was 70 µg/kg.
For the molecule `COC(=O)CC/C=C\CC[C@H]1C(=O)C[C@@H](O)[C@@H]1/C=C/CC(C)(O)CCC1CCCC1` (stereo partly drawn), the median effective dose (ED50) amounted to 1310 µg/kg with Rattus norvegicus [5] and 0.09 µg/kg with Canis familiaris [6].
Turning to `COC(=O)CC/C=C\CC[C@H]1C(=O)C[C@@H](O)[C@@H]1/C=C/CC(C)(O)CCC1CCCCCC1` (stereo partly drawn), the ED50 is around 95 µg/kg in the experiment on Canis familiaris [7] and above 3160 µg/kg in the experiment on Rattus norvegicus [3].
For the molecule `COC(=O)CC/C=C\CC[C@H]1C(=O)C[C@@H](O)[C@@H]1/C=C/CC(C)(O)CCC1CCC1` (stereo partly drawn), the ED50 in the experiment on Canis familiaris [8] turned out to be 0.09 µg/kg; in the experiment on Rattus norvegicus [9] it was 316 µg/kg.
As for `COC(=O)CC/C=C\CC[C@H]1C(=O)C[C@@H](O)[C@@H]1/C=C/CC(C)(O)CCCCO` (stereo partly drawn), the Inhibition in the experiment with Canis familiaris [10] was determined as 0%.
For `CCCCC(C)(O)C/C=C/[C@H]1[C@H](O)CC(=O)[C@@H]1CC/C=C\CCC(=O)OC` (stereo partly drawn) [ENISOPROST], the ED50 in the experiment with Canis familiaris [11] was determined as 0.023 µg/kg; in the experiment with Rattus norvegicus [12] it was 49 µg/kg.
